From ChEMBL document CHEMBL4392862, “Antioxidant, anti-tyrosinase and anti-melanogenic effects of (E)-2,3-diphenylacrylic acid derivatives” (Bioorg Med Chem, 2019)

Assays:
[1] = Antioxidant activity assessed as DPPH radical scavenging activity at 1 mM after 30 mins under dark condition relative to untreated control; assay type: functional
Procedure, shortened: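 Test compounds dissolved in DMSO, mixed 1:9 (v/v) with 0.2 mM DPPH in methanol to a tested level of 1 mM. Incubated 30 min in the dark. Absorbance read at 517 nm. Scavenging % = (Ac−As)×100/Ac against untreated control. L-ascorbic acid used as positive control. Triplicate.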

[2] = molecular target: T1, Tyrosinase (Mus musculus) (UniProt P11344); conditions: 400 uM
T1 sequence (whole entry): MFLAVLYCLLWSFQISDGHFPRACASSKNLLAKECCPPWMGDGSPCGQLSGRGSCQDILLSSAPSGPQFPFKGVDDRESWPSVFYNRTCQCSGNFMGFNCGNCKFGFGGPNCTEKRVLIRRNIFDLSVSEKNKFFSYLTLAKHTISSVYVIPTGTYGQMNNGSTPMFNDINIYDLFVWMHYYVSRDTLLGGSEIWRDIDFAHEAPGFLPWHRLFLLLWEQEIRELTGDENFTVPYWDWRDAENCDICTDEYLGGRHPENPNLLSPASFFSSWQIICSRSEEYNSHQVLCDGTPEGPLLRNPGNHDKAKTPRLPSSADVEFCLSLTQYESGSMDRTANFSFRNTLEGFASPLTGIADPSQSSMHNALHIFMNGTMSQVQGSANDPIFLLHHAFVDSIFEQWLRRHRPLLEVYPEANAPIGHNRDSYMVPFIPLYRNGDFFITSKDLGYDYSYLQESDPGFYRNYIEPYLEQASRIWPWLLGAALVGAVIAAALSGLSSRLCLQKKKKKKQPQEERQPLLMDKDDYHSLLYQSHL

[3] = molecular target: T1, Tyrosinase (Mus musculus); assay: Inhibition of tyrosinase in alpha-MSH-stimulated mouse B16F10 cells incubated for 24 hrs relative to untreated control
Procedure, shortened: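 B16F10 cells seeded at 5x10^4 per well and grown 24 h at 37 °C, 5% CO2. […] Cells PBS-washed, lysed in PMSF/Triton X-100 buffer, frozen at −80 °C, spun 12,000 rpm 4 °C. Supernatant incubated with L-dopa 30 min at 37 °C, OD read at 500 nm. Triplicate.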

B16-F10 = assay: Cytotoxicity against mouse B16F10 cells assessed as reduction in cell viability at 5 to 10 uM incubated for 24 hrs by WST8 assay; assay type: cell-based; conditions: b16-f10, 24 h
Procedure, shortened: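 B16F10 cells seeded at 5x10^4 per well in DMEM with 10% FBS and penicillin/streptomycin, 37 °C, 5% CO2, and grown 24 h. Exposed to 0, 5, 10 or 25 µM for 24 h. WST-8 reagent added for 1 h, OD read at 450 nm. Viability expressed as % of untreated cells. Three repeats.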

Structure (SMILES) | inhibition [1] | further results
O=C(O)/C(=C/c1ccc(O)c(Br)c1)c1ccccc1 | 19.4% | –
OC[C@H]1O[C@@H](Oc2ccc(O)cc2)[C@H](O)[C@@H](O)[C@@H]1O | – | inhibition [2]: 42.6%
O=C(O)/C(=C/c1ccc(O)cc1O)c1ccccc1 | 52.1% | inhibition [3]: Dose-dependent effect; Activity (B16-F10): Non-Toxic
O=C(O)/C(=C\c1cc(Br)c(O)c(Br)c1)c1ccccc1 | 11.6% | –
O=C1O[C@H]([C@@H](O)CO)C(O)=C1O | 84.6% | –
O=C(O)/C(=C/c1cc(Br)c(O)c(Br)c1)c1ccccc1 | 23.9% | –
O=C(O)/C(=C/c1ccc(O)c(O)c1)c1ccccc1 | 83.7% | –
COc1cc(/C=C(/C(=O)O)c2ccccc2)cc(OC)c1O | 85% | –
COc1ccc(/C=C(/C(=O)O)c2ccccc2)cc1OC | 10.2% | –
COc1cc(/C=C(/C(=O)O)c2ccccc2)ccc1O | 81.6% | –
O=C(O)/C(=C/c1ccccc1O)c1ccccc1 | 4.43% | –
O=C(O)/C(=C/c1cccc(O)c1)c1ccccc1 | 12.4% | –
CCOc1cc(/C=C(/C(=O)O)c2ccccc2)ccc1O | 43.6% | –
COc1ccc(/C=C(/C(=O)O)c2ccccc2)cc1O | 24% | –
O=C(O)/C(=C/c1ccc(O)cc1)c1ccccc1 | 6.04% | –
COc1ccc(/C=C(/C(=O)O)c2ccccc2)cc1 | 5.68% | –
Cc1cc(/C=C(/C(=O)O)c2ccccc2)ccc1O | 78.1% | –
